Screening data (PubChem)
STAT3 inh-1: inhibitors of IL-6 induced STAT3 signaling; inhibition, % at 5.5 µM; AID 862; hit rate 0.89% among 190,000; U3A cells, IL-6 STAT3-luciferase reporter, luminescence; host cell line lacks STAT1;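 active means inhibition above the mean inhibition across all screened compounds plus 3 SD, cut at about 44% in these data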;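 further: 0% = DMSO only wells and 100% = 100 µM nifuroxazide control wells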
APP 5'UTR act: APP 5'UTR luciferase reporter activation; SH-SY5Y APP 5'UTR luciferase reporter, luminescence; zero percent = DMSO vehicle wells; activation, % at 2 µM; hit rate 1% among 190,000; AID 1276;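 active means activation above a set limit, based on mean plus 3 SD of controls, cut at about 140% in these data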
STAT1 activator: STAT1 signaling activation. NIH 3T3 STAT1-luciferase reporter, IFN-gamma, luminescence; 100% = IFN-gamma alone, no compound. activation (% of control), % at 5.5 µM. hit rate 2.6% among 200,000. AID 932;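 active means activation above the screen-wide mean activation plus 3 SD, cut at about 130% in these data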;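 further: raw ratio to IFN-gamma control signal so 100% means no change and 0% no light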
STAT1 blocker: STAT1 signaling inhibition. NIH 3T3 STAT1-luciferase reporter, IFN-gamma, luminescence. inhibition, % at 5.5 µM. hit rate 0.35% among 200,000. AID 920;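 active means inhibition above a set limit, the mean inhibition across all tested compounds plus 3 SD, cut at about 34% in these data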;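 further: 0% = IFN-gamma with DMSO and 100% = IFN-gamma with 300 µM nifuroxazide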
STAT3 activator: increases IL-6 driven STAT3 reporter signal | hit rate 0.91% among 190,000 | activation (% of control), % at 5.6 µM | U3A cells, IL-6 STAT3-luciferase reporter, luminescence; 100% = signal with IL-6 EC80 alone | AID 871;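 active means activation above the screen-wide mean of compound activation plus 3 SD, cut at about 130% in these data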;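 further: 0% = background luminescence of wells with medium and substrate only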
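Material: STAT3-luciferase reporter U3A cells. Controls: IL-6-treated wells, 100% activation. Read-out: % activation versus median of IL-6-stimulated wells. Probe or stimulus: IL-6 stimulus at 33 ng/mL final. Timing: compound 1 h, then IL-6 6 h at 37 °C. Signal: reporter luminescence signal.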
NF-kB neuron act: raises NF-kB expression in human neuronal cells; NF-kB reporter expression; active compounds read high; fold change at 12.5 µM; hit rate 1.6% among 190,000; AID 1239; in the data active means fold change above about 3.3
STAT3 inh-2: STAT3 inhibition, confirmation assay; shares compounds with STAT3 inh-1; U3A cells, IL-6 STAT3 luciferase reporter, luminescence; cell line lacks STAT1; inhibition, % at 5.7 µM; hit rate 45% among 1,200; AID 1265;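 active means inhibition above the hit cutoff computed for the primary STAT3 screen, cut at about 44% in these data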;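 further: 0% = IL-6 plus DMSO and 100% = IL-6 plus nifuroxazide control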
NFkB inh STAT3ct: inhibits NF-kappaB, counter-screen to STAT3 inhibitors | shares compounds with STAT3 inh-1 | HEK293T NF-kB luciferase reporter, TNF-alpha induced | inhibition, % at 5.7 µM | hit rate 36% among 1,200 | AID 1308;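 active means inhibition above the mean of solvent-only control wells plus 3 SD, cutoff set per campaign, cut at about 13% in these data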;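 further: 0% = TNF-alpha with DMSO and 100% = TNF-alpha with MG high control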
STAT1 inh 2: inhibits STAT1, counter-screen to STAT3 inhibitors. shares compounds with STAT3 inh-1. NIH 3T3 STAT1-luciferase reporter, IFN-gamma induced, luminescence. hit rate 27% among 1,200. inhibition, % at 5.7 µM;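 active means inhibition above the mean plus 3 SD of solvent-only control wells, limit set per screening run, cut at about 16% in these data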;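 further: 0% = DMSO with IFN-gamma and 100% = nifuroxazide control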
* marks the source's active call; other numbers are inactive results; . = not tested or not shown. Shown are actives, neighbours in structure and some others; about 4.9% of the full set was active somewhere.

SMILES	STAT3 inh-1	APP 5'UTR act	STAT1 activator	STAT1 blocker	STAT3 activator	NF-kB neuron act	STAT3 inh-2	NFkB inh STAT3ct	STAT1 inh 2
Cc1sc2ncnc(NCC3COc4ccccc4O3)c2c1C (stereo not drawn)	74.1*	-7.6	75.7	26.8	36.2	0.48	83.4*	32.0*	23.1*
COc1ccccc1C(=O)Nc1nc(-c2ccc(S(=O)(=O)N3CCOCC3)cc2)cs1	76.4*	-18.5	76.5	25.4	37.0	0.28	74.0*	19.9*	20.1*
CN(C)c1ccc(-c2nc3ccccc3n2C)cc1	77.1*	97.5	73.8	29.0	34.8	2.07	24.9	5.8	-65.9
Cc1nc2ccccc2n1CC(O)COCC1CC=CCC1 (stereo not drawn)	44.3*	-12.8	84.5	14.1	63.0	0.73	40.3	-0.5	10.6
Cc1ncc([N+](=O)[O-])n1CC(=O)NC1CCCCCC1	-0.1	13.5	106.6	-8.2	106.7	0.99	.	.	.
Nc1[nH]n(-c2ccccc2)c(=O)c1N=Nc1ccc2c(c1)OCCO2	44.8*	167.4*	119.9	-22.2	64.8	1.21	9.8	-15.3	-94.3
O=S(=O)(c1ccc(Cl)cc1)N1CCCC(C(F)(F)F)C1 (stereo not drawn)	8.1	-3.2	93.6	5.6	99.7	1.21	.	.	.
O=S(=O)(CCc1nc2ccccc2s1)c1ccc(Cl)cc1	5.6	-13.3	95.3	5.0	99.0	1.11	.	.	.
CCC(=O)Oc1ccc(C(=O)Nc2ccc3c(c2)C(=O)N(C2CCCCC2)C3=O)cc1	1.6	0.2	100.0	1.5	98.6	1.1	.	.	.
O=C(Nc1ccc(NC(=O)C2CCCCC2)cn1)c1ccco1	62.1*	112.3	140.3*	-44.0	48.4	4.62*	30.4	-23.2	-62.2
CCOc1ccc(-c2nnc(-c3ccccc3)o2)cc1	65.8*	113.7	85.7	19.1	47.5	4.25*	37.9	4.0	-60.9
CCOC(=O)N1CCC(NC(=O)C2CCCN(Cc3nc(-c4cccc(Cl)c4)oc3C)C2)CC1 (stereo not drawn)	53.6*	1.2	76.9	25.5	60.1	0.63	38.3	13.4*	24.0*
CC(C)(O)C#Cc1ccc(C(=O)NC2CCCCC2)s1	-18.8	34.5	122.6	-24.0	114.8	1.91	.	.	.
O=C(/C=C/Nc1ccccc1)c1ccccc1	67.3*	172.1*	69.5	33.1	46.0	9.06*	35.6	-4.7	-56.6
CC(=O)c1cccc(NC(=S)NC(=O)c2ccccc2C)c1	7.7	41.2	113.8	-16.1	94.9	1.86	.	.	.
COCC(C)NC(=O)CSc1nc2ccccc2n1CCc1ccccc1 (stereo not drawn)	6.5	-5.5	104.3	-4.8	98.9	1.24	.	.	.
CCc1c(C)nc2ncnn2c1NCCc1ccc(Cl)cc1	54.1*	-4.9	77.3	22.7	55.8	0.89	58.8*	16.5*	24.6*
Clc1ccc2ncc(-c3nnnn3-c3ccccc3)c(-c3ccccc3)c2c1	60.6*	10.6	95.1	5.5	54.5	0.62	43.9*	10.6	2.2
CCOC(=O)C1=C(CC)Nc2ccccc2N/C1=N\S(=O)(=O)c1cc(Br)ccc1Br	8.6	10.7	91.6	8.0	94.1	0.88	.	.	.
O=C(Nc1cccc(O)c1)c1noc2c1CCc1ccccc1-2	83.4*	195.0*	83.6	17.9	31.1	6.11*	59.9*	-6.3	15.5
O=C1C=C(NC2=CC3OC(c4ccccc4)OCC3OC2=O)CCC1 (stereo not drawn)	51.2*	-12.8	84.0	17.9	56.5	0.96	36.4	20.7*	17.8*
O=C(Nc1ccc(-c2cn3ccsc3n2)cc1)c1ccc(F)c(S(=O)(=O)N2CCOCC2)c1	44.8*	12.0	93.2	7.4	66.5	0.37	35.1	1.1	1.1
CCC1=Nc2cc(C(=O)NCCCOC)ccc2Sc2ccccc21	-11.0	-94.8	107.0	-7.6	114.7	1.57	.	.	.
CO/C=C\C=C/c1nnn(-c2ccc(Cl)cc2)n1	11.3	2.2	96.6	3.8	90.8	1.23	.	.	.
N=c1c2c(n(Cc3ccc(Br)cc3)c3c1CCC3)CCCC2	62.8*	2.7	83.4	18.8	48.0	0.86	48.7*	0.6	22.1*
SMILES	STAT3 inh-1	APP 5'UTR act	STAT1 activator	STAT1 blocker	STAT3 activator	NF-kB neuron act	STAT3 inh-2	NFkB inh STAT3ct	STAT1 inh 2
COc1ccc(CCn2cnc(=O)c(C#N)c2C)cc1OC	-3.6	31.4	103.5	-3.9	107.4	0.85	.	.	.
c1ccc(-n2nnc3c(N4CCOCC4)ncnc32)cc1	81.1*	147.6*	90.0	11.0	31.6	2.55	40.5	1.5	-52.9
COc1ccc(-c2cn3cccnc3n2)cc1Br	13.8	-4.4	106.8	-7.6	91.2	1.73	.	.	.
COc1cccc(C(=O)/C=C/Nc2cccc(O)c2)c1	102.1*	148.1*	87.0	19.9	14.9	12.1*	95.5*	13.8*	22.5*
CN=c1scc(C)n1/N=C/c1ccc2c(c1)OCO2	48.9*	208.6*	119.7	-21.6	62.5	8.6*	13.6	-22.3	-130.2
O=C(NCc1ccco1)c1ccc(CNc2c(N3CCCCC3)c(=O)c2=O)cc1	5.1	-18.6	99.8	0.2	95.5	1.15	.	.	.
Cc1nc(SCc2cccc(Oc3ccccc3)c2)n[nH]1	0.2	17.9	116.7	-18.3	103.9	1.53	.	.	.
Cc1cc(CNC(=O)c2cccc([N+](=O)[O-])c2C)c2ccccc2n1	51.0*	-16.1	75.7	25.1	60.2	0.92	54.1*	14.2*	21.6*
COc1ccc(-c2nc3ccccc3[nH]2)cc1	59.7*	184.7*	86.4	14.8	49.8	4.98*	37.3	1.7	-45.3
CCC(=O)Nc1ccc(S(=O)(=O)Nc2ccc(Cl)nn2)cc1	-0.2	18.0	109.0	-10.1	102.2	1.02	.	.	.
CCN(CC)C(=O)C1CCN(S(=O)(=O)c2ccc3oc4ccccc4c3c2)CC1	44.7*	2.4	88.2	12.9	68.4	1.12	33.0	5.0	10.7
CCn1c(C)cc(/C=C2\NC(=O)N(CC(=O)Nc3cccc(C)c3)C2=O)c1C	-8.7	1.9	94.6	4.3	117.3	1.11	.	.	.
CCCOc1ccc(S(=O)(=O)NNC(=O)c2cc3ccccc3o2)cc1	13.2	9.9	93.7	7.0	91.5	0.88	.	.	.
CC(=O)c1coc2c1cc(O)c1ccccc12	15.5	30.2	106.1	-6.6	85.0	1.31	.	.	.
c1ccc(C(Cc2nc(-c3ccncc3)no2)c2ccccc2)cc1	65.2*	-1.4	114.1	-15.3	48.0	1.16	51.7*	7.1	-11.3
CC(C)Cn1c(N)c(C(=O)COC(=O)CCc2nc3ccccc3s2)c(=O)n(C)c1=O	70.4*	-7.9	76.3	24.8	41.5	0.82	74.5*	7.5	15.7
